NLRP3 yeast inh: NALP3 inflammasome inhibitors in reconstituted yeast, primary screen, luminescence, uHTS; Yeast reconstituted NLRP3/ASC/caspase-1, beta-gal luminescence, 24 h; inhibition, % at 10 µM; 330,000 tested, 0.39% active; AID 2825, 2010;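 active = inhibition of 50% or more; inactive = inhibition below 50%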
Beta cell apopt: inhibitors of cytokine-induced beta cell apoptosis, primary screen, luminescence | 300,000 tested, 0.8% active | INS-1E cytokine-induced death, ATP luminescence, 48 h; percent of positive-control rescue, neutral wells zero | protection from apoptosis, % (test concentration not listed);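 active = Every replicate reaches about 75%, or at least half do and their mean reaches it too, limit read from the data; inconclusive = At least half of replicates reach the limit but their mean does not; inactive = Under half of replicates reach the limit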;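 note: higher means more ATP so stronger rescue from cytokine killing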
Calb FLC: C. albicans growth inhibition with fluconazole, primary screen, CaCi-2 strain, Alamar Blue fluorescence; C. albicans CaCi-2 + fluconazole, 48 h; growth inhibition, % (no concentration beside the values); 300,000 tested, 0.57% active; AID 1979, 2009;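 active = growth inhibition above about 58% in most replicates, limit read from the data, passing the limit was not always enough; inconclusive = exactly half the replicates above a set limit; inactive = most replicates below a set limit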;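 note: all wells also contain fluconazole at 8 µg/ml as a sub-toxic cotreatment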
T cruzi inh: inhibitors of intracellular T. cruzi growth, primary screen, luminescence, NIH3T3 host cells; T. cruzi beta-gal in NIH3T3, 90 h; AID 1885, 2009; inhibition, % (concentration not given with the values); 300,000 tested, 1.4% active;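 active = mean inhibition across valid replicates above about 55%, limit read from the data; inconclusive = mean below that limit but half or more replicates reach it; inactive = mean below it, under half of replicates reach it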;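 note: signal also drops with host cell toxicity which is not excluded here; higher percent means less beta-gal luminescence so fewer parasites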
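Assay system: NIH/3T3 fibroblasts plus reporter T. cruzi. Amount: NIH/3T3 cells, 5,000 per well. Buffer or medium: DMEM, 2% fetal bovine serum. Doses: compound pinned at 50 nL/well, DMSO. Schedule: ≥90 h infection period, 3 h prior cell attachment. Signal: luminescent β-galactosidase signal after 60 min lysis. Read-out: parasite load inhibition, %.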
Mdm2 MdmX PPI: inhibitors of human Mdm2-MdmX association, primary screen, cell-based, luminescence, split luciferase, SaOS-2, uHTS | SaOS-2 split-luciferase Mdm2/MdmX complementation | inhibition, % at 8 µM | 330,000 tested, 3% active | AID 485346, 2010;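 active = inhibition of at least 50% at 8 µM in the primary screen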
CSC inhib: cancer stem cell viability inhibitors, primary screen, luminescence; 300,000 tested, 1.1% active; cancer stem cell-like cells viability; inhibition, % at 7.5 µM; in the data active = inhibition above about 75%; inconclusive = no clear call, values can overlap the other calls; tested in HMLE shEcad cells
Hits are given with their value; i = inactive; ? = inconclusive; nt = not tested or not shown. Only some compounds are listed: those with a hit (about 5.3% of all), similar ones and a draw of the others.

SMILES | NLRP3 yeast inh | Beta cell apopt | Calb FLC | T cruzi inh | Mdm2 MdmX PPI | CSC inhib
COc1ccccc1NC(=O)COC(=O)c1cc(C)nc2ccccc12 | i | i | nt | nt | i | nt
CCN(CC)CCN(C(=O)c1ccc2c(c1)CCCC2)c1nc2ccc(F)cc2s1 | i | i | i | 54.7 | i | i
O=C(Nc1cccc(Cl)c1)c1nc[nH]c1C(=O)NCCCNC(=O)c1[nH]cnc1C(=O)Nc1cccc(Cl)c1 | i | i | nt | nt | i | 100.6
Cc1ccc(NC2=C(N3CCCCC3)C(=O)c3ccccc3C2=O)cc1 | i | 76 | i | 66 | i | i
CCc1cc(C(=O)N2CCN(S(=O)(=O)c3ccccc3F)CC2)sc1C | i | i | nt | nt | i | i
COc1ccc(O)c(/C=N/NC(=O)c2c(C)nnn2-c2nonc2N)c1 | i | i | 63 | i | i | nt
CSc1ccc(CN2CCN(Cc3ccc([N+](=O)[O-])cc3)CC2)cc1 | i | i | i | 66 | i | i
O=[N+]([O-])c1cc(O)c2ncccc2c1 | i | nt | 105 | i | i | i
O=C(NCCOCCOCCNC(=O)c1cccnc1)c1cccnc1 | i | 120 | i | i | i | i
CCC(=O)OCCNc1cc(Sc2nc3ccccc3s2)c2nonc2c1[N+](=O)[O-] | i | i | i | i | i | 106.3
O=C(NC1CCCCC1)C(c1ccncc1)N(Cc1ccccc1)C(=O)c1ccc(-c2ccccc2)[nH]1 (configuration not stated) | i | i | i | 70 | i | i
CCn1c(SCC(=O)N2CCCc3ccccc32)nc2c1c(=O)n(C)c(=O)n2C | i | i | i | i | i | i
Cc1cc(C)c(S(=O)(=O)/N=C2/C=C(Sc3ncn[nH]3)C(=O)c3ccccc32)cc1C | nt | 129 | nt | nt | nt | 103
CC(=O)c1ccc(NC(=O)C(C)N2CCN(C/C=C/c3ccccc3)CC2)cc1 (configuration not stated) | i | nt | i | i | i | i
O=C(/C=C/c1ccccc1)NCc1cccnc1 | i | i | i | i | i | i
CN(CC(=O)Nc1ccc(F)c(F)c1F)c1cnccn1 | i | i | i | 64 | i | i
Cc1ccc(CNC(=O)CCCc2ccccc2)cc1 | i | i | i | i | i | i
O=C(N/N=C/c1ccc(O)cc1)c1cc(-c2ccc3c(c2)OCO3)n[nH]1 | i | i | i | i | i | 127
CCOC(=O)[C@@H]1[C@H]2COc3ccc(Br)cc3[C@@H]2N2C(=O)N(c3ccccc3)C(=O)[C@]12C | i | i | i | i | i | i
N#Cc1ccc(-c2ccc(Cl)cc2)nc1SCC(=O)c1cccc(Cl)c1 | i | 91 | i | i | i | i
COc1nnc(-c2ccc(N3CCCCC3)c(N)c2)c2ccccc12 | i | i | i | i | i | i
CCN(CC)CCn1c(NC(=O)c2ccc(C(F)(F)F)cc2)nc2ccccc21 | i | i | i | 62 | i | i
Oc1c(C(Nc2nccs2)c2ccc(C(F)(F)F)cc2)ccc2cccnc12 (configuration not stated) | nt | nt | 103 | i | nt | nt
CCOC(=O)c1cc(-c2ccc(F)cc2)n(CC(=O)NC(C)CC)c1C (configuration not stated) | i | i | i | i | i | i
CCCCS(=O)(=O)N1CCCC(C(=O)Nc2ccc(Cl)cn2)C1 (configuration not stated) | i | i | i | i | i | i
SMILES | NLRP3 yeast inh | Beta cell apopt | Calb FLC | T cruzi inh | Mdm2 MdmX PPI | CSC inhib
C[C@H]1CC[C@H]2C(=O)N3[C@H](c4cccc(N5CCCC5=O)c4)[C@@H](C)CC[C@H]3C(=O)N2[C@@H]1c1cccc(N2CCCC2=O)c1 | i | i | i | i | i | i
CCC(C)NC(=O)[C@@H]1CCCN1C(=O)C1CCN(S(=O)(=O)c2ccc(C)cc2)CC1 (some centres not stated) | i | i | i | i | i | i
CSc1nc(-c2ccccc2)nn1S(=O)(=O)c1ccccc1 | i | i | i | i | i | i
Cc1ccc(-n2ncc3c2CCCC3NC(=O)CCC2=NNC(=O)CC2)cc1C (configuration not stated) | i | i | i | i | i | i
CCN(CC(O)Cn1c2ccccc2c2ccccc21)S(=O)(=O)c1ccc(C)cc1 (configuration not stated) | i | i | i | i | i | i
COc1ccc(N2CCN(CCCNC(=O)CN3CCN(Cc4ccccc4C)C3=O)CC2)cc1 | i | i | i | i | i | i
N#CC(C#N)=C(Nc1ccc(F)cc1)SCc1cccc(Br)c1 | nt | 105 | ? | i | nt | 119
O=C(N/N=C/c1cccc(O)c1)c1cc(-c2ccc3c(c2)OCO3)n[nH]1 | i | i | i | i | i | 76
Cc1ccc(S(=O)(=O)N(C)c2ccc(OCC(=O)Nc3nnc(C4CC4)s3)cc2)cc1 | nt | nt | 63.1 | i | nt | nt
O=C(c1cc(-c2ccncc2)nc2ccccc12)N1CCN(c2ccccn2)CC1 | i | i | i | 60 | i | i
